Shown are actives, neighbours in structure and some others; about 4.1% of the full set was active somewhere.
XBP1 UPR activ: activators of adaptive arm of unfolded protein response (XBP1) | CHO-XBP1 luciferase reporter, IRE1-XBP1 UPR activation, luminescence; percent of tunicamycin response, DMSO as zero | activation, % at 20 µM | 330,000 compounds, 0.33% hits | AID 463104;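 active = versus positive control, 20 µM dose yields 30% or more activation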;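 note: 100% = tunicamycin at 10 µg/mL and 0% = DMSO only wells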
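Material: IRE1-XBP1 luciferase reporter CHO line / Quantity: one thousand reporter cells per well / Buffer or medium: F12 with 10% serum / Compound: 20 µM single concentration, DMSO 1% / Times: 6 h treatment, 37 °C / Detection: Steady-Glo luciferase glow luminescence, 10 min after reagent addition / Benchmarks: tunicamycin high, DMSO low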
Mdm2-MdmX inh: disrupts the human Mdm2-MdmX interaction; O15151+Q00987; 330,000 compounds, 3% hits; inhibition, % at 8 µM; AID 485346; SaOS-2 split-luciferase Mdm2/MdmX complementation, luminescence;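 active = inhibition of at least 50% at 8 µM in the primary screen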
UBC13 inh: inhibitors of human UBC13 polyubiquitin chain formation. AID 485273. 330,000 compounds, 0.47% hits. P61088. TR-FRET. inhibition, % at 20 µM; in the data active = inhibition above about 45%, passing the limit was not always enough
Apaf1 inhib: human Apaf-1 inhibition; O14727; reconstituted apoptosome caspase-3 activity, DEVD-Rh110 fluorescence; inhibition, % at 20 µM; 330,000 compounds, 0.71% hits; AID 489030; active = inhibition of at least 40% at 20 µM;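 note: plate controls were DMSO wells for no effect and DEVD-CHO caspase inhibitor wells for full effect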
Target sequence (O14727 whole entry, looked up): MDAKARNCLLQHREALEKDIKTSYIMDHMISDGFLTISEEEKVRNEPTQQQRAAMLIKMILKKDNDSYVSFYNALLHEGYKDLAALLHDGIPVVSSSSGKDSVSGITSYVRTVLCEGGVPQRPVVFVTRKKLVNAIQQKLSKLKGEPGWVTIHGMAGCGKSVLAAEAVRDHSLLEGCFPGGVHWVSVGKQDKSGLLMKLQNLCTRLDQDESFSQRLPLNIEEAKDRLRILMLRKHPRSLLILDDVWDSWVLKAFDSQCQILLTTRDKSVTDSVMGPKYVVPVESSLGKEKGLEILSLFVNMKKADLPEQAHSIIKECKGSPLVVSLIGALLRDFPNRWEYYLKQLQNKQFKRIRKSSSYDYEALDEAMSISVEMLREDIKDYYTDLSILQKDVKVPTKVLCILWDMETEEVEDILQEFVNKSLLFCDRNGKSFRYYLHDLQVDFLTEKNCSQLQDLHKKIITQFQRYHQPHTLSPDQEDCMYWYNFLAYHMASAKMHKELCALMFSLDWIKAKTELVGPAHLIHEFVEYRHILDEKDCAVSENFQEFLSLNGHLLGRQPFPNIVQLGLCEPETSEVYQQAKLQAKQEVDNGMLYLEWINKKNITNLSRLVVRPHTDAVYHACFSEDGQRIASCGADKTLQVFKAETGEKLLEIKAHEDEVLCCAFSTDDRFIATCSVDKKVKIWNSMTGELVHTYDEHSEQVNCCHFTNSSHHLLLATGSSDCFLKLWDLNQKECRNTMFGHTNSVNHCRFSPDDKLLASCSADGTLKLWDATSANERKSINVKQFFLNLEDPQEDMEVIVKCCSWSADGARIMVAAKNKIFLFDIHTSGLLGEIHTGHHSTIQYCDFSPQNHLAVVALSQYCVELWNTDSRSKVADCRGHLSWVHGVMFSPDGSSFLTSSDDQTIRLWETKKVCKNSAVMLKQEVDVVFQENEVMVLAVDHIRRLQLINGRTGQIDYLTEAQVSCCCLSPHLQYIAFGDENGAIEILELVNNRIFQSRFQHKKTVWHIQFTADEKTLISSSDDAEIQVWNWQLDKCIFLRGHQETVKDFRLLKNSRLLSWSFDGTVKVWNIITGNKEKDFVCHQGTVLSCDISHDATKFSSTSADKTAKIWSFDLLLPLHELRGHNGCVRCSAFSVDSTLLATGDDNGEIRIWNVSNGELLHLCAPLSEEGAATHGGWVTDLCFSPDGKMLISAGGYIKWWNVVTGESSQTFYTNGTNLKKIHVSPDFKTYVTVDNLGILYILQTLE
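Material: reconstituted apoptosome with Apaf-1, cytochrome c, caspase-9, procaspase-3, dATP; medium: pH 7.5 Hepes buffer with CHAPS, BSA, DTT; also added: cytochrome c and DEVD-Rh110 substrate; timing: 30 min plus 50 min, RT; signal: Rh110 fluorescence intensity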
CHOP UPR activ: apoptotic UPR (CHOP) activation; CHO-CHOP luciferase reporter, luminescence; percent of tunicamycin response over DMSO baseline; activation, % at 10 µM; 330,000 compounds, 0.34% hits; AID 449763;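 active = at 10 µM dose, activation of 40% or more, normalized to positive control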;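 note: 100% = tunicamycin at 10 µg/mL and 0% = DMSO alone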
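measured by = luciferase luminescence | assay system = CHO-CHOP cells, stable luciferase reporter of PERK-eIF2a-CHOP signalling | amount = 500 reporter cells seeded per well | timing = 6 h compound exposure at 37 °C after overnight seeding | controls = positive tunicamycin 10 µg/mL, negative DMSO alone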
Apaf-1 inh conf: Apaf-1 inhibition, single-dose confirmed; AID 504614; reconstituted apoptosome, caspase-3 DEVD-Rh110 fluorescence; shares compounds with Apaf1 inhib; inhibition, % at 20 µM; 1,800 compounds, 25% hits;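 active = mean inhibition of at least 40% at 20 µM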;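 note: plate controls were DMSO wells for no effect and DEVD-CHO caspase inhibitor control wells for full effect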
Rh110 quench: counter-screen for Apaf-1 inhibitors: fluorescence interference; 1,800 tested, under 10 active; Rh110 fluorescence interference, quenched caspase reaction; shares compounds with Apaf1 inhib; activation (fluorescence interference), % at 20 µM;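 active = signal rise of 40% or more at 20 µM, treated as a fluorescence artifact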
Fluor interf inh: counter-screen for Apaf-1 inhibitors: fluorescence interference, dose response; fluorescence interference counterscreen, Apaf-1 assay format; IC50, µM; shares compounds with Apaf1 inhib; 460 tested, under 10 active; call rule not given here
* marks the source's active call; other numbers are inactive results; ? = inconclusive; / = no result given.

SMILES | XBP1 UPR activ | Mdm2-MdmX inh | UBC13 inh | Apaf1 inhib | CHOP UPR activ | Apaf-1 inh conf | Rh110 quench | others
C#CCOCCOCCOCCNc1nc(N2CCN(C(=O)Cn3cc(CCCCN)nn3)CC2)nc(N2CCN(C(=O)[C@H](CCCCN)n3cc(CCCC)nn3)CC2)n1 | 2.1 | 43.5 | 40.7 | 41.4* | -2.3 | 4.2 | -7.0
Cc1nn(CC(=O)N(C)Cc2ccccc2)c(=O)c2cccn12 | -3.7 | -3.2 | 0.6 | 4.5 | 1.7 | / | /
CC(=O)c1c(C)[nH]c(C(=O)OCc2cccc(C)c2)c1C | 1.9 | 26.2 | 9.5 | 8.1 | 3.6 | / | /
COc1ccc2cc(C(c3nnnn3C3CCCC3)N3CCc4ccccc4C3)c(=O)[nH]c2c1 (stereo unspecified) | 0.8 | -5.6 | -3.7 | 72.1* | -0.7 | 23.6 | 13.2
COc1ccc(C(=O)C2C(c3ccc(-c4ccccc4[N+](=O)[O-])o3)NC(=O)NC2(O)C(F)(F)F)cc1 (stereo unspecified) | -2.5 | 25.7 | -30.2 | 22.4 | -2.2 | / | /
CCOc1ccc(NC(=O)C2C3CC/C=C\CCC32)cc1 (stereo unspecified) | 2.3 | 20.3 | 1.6 | 0.3 | 0.7 | / | /
Clc1ccccc1-c1nn2c(-c3ccncc3)nnc2s1 | 3.3 | 47.3 | 6.6 | 46.7* | -0.4 | 63.5* | 0.3 | Fluor interf inh=>100
CCN(CC)c1ccc2c(O)cc(=O)oc2c1 | 0.5 | 12.4 | -8.8 | -2.0 | -0.8 | / | /
Cc1cc(Br)ccc1NC(=O)CNC(=O)CSc1ncccn1 | 3.0 | -5.2 | -12.2 | 14.0 | -0.5 | / | /
CCC(C)[C@H]1CNC(=S)N1CCc1cccc2ccccc12 (stereo partly specified) | -2.8 | -8.0 | 10.3 | 16.0 | 1.1 | / | /
CCN(CC)CCN(C(=O)c1ccc2c(c1)CCCC2)c1nc2ccc(C)cc2s1 | -2.8 | 14.2 | 8.4 | 51.5* | 0.7 | 11.5 | 7.5
Cc1c(C(=O)N(CCc2ccccc2)Cc2ccccc2)cccc1[N+](=O)[O-] | -4.0 | 5.7 | 12.2 | 41.3* | 2.2 | 37.0 | 7.2
Cc1ccc(S(=O)(=O)Nc2ccc3c(c2)C(=O)N([C@H](C)CO)C[C@H](C)[C@@H](CN(C)Cc2ccccc2)O3)cc1 | 0.2 | -4.8 | -1.0 | 22.7 | -1.5 | / | /
Cc1occc1-c1nnc(SCC(=O)c2c(N)n(C3CC3)c(=O)[nH]c2=O)n1C | 0.2 | -1.2 | -0.2 | -9.4 | 0.2 | / | /
CCn1cc(C(=O)OCC(=O)OC2CC(C)CCC2C(C)C)c(=O)c2ccc(C)nc21 (stereo unspecified) | 0.9 | 2.2 | 8.2 | 47.6* | -0.2 | 26.1 | 7.2
Cc1ccc(C(=O)NC2(O)C(=O)c3ccccc3C2=O)cc1C | -0.5 | 10.5 | -38.6 | 96.8* | 1.6 | 92.5* | -5.4 | Fluor interf inh=>100
COCCNC(=O)c1c(N)n(-c2ccccc2)c2nc3ccccc3nc12 | 1.2 | 0.0 | -25.1 | 81.3* | 0.2 | 23.8 | 5.5
CCCCn1c(N)c(N(CC(C)C)C(=O)c2ccc(S(=O)(=O)N3CCCCCC3)cc2)c(=O)[nH]c1=O | -0.1 | 5.2 | ? | -0.9 | -0.3 | / | /
O=C(COc1ccccc1)Nc1cccc(-c2nc3cc4ccccc4cc3[nH]2)c1 | 19.2 | -146.0 | 11.6 | -24.1 | 11.4 | / | /
CCCNC(=O)c1cc(S(=O)(=O)N2CCc3ccccc32)cn1C | -3.1 | 28.4 | 4.5 | 6.2 | -3.2 | / | /
CCC(CC)c1nnc(NC(=O)CN2C(=O)c3ccccc3C2=O)s1 | -0.5 | 1.2 | 6.1 | 86.8* | -1.8 | 4.4 | -2.7
COc1ccc(C(=O)NCCCn2ccnc2)cc1 | -0.8 | -0.7 | 0.0 | -2.0 | 0.1 | / | /
Cn1cnnc1Sc1nc([N+](=O)[O-])nn1C | -2.1 | 8.2 | -1.2 | 1.3 | -1.4 | / | /
CC1(c2ccc(OC(F)F)cc2)NC(=O)N(CC(=O)Nc2ccc(N3CCCCC3)cc2)C1=O (stereo unspecified) | -0.9 | 16.2 | 5.2 | 53.2* | 1.4 | 18.8 | 4.0
Cc1ccc(-c2nn3c(C)nnc3c3ccccc23)cc1S(=O)(=O)NCc1ccccc1 | 2.0 | 26.1 | 6.9 | 47.7* | -0.3 | 72.3* | 7.2 | Fluor interf inh=>100
CN(C=[N+](C)C)c1cccc2c1C(=O)c1ccccc1C2=O | 0.5 | -23.1 | -41.6 | 43.0* | 5.1 | 21.2 | 13.2

High-throughput results as filed in PubChem.
